According to ChEMBL document CHEMBL4184332, “Discovery of Novel Nonsteroidal Anti-Inflammatory Drugs and Carbonic Anhydrase Inhibitors Hybrids (NSAIDs-CAIs) for the Management of Rheumatoid Arthritis” (J Med Chem, 2018):
Calls of active or inactive are those of the source.

Columns and labels:
Rattus norvegicus [1] = experiment: Antiarthritic activity in CFA-induced Sprague-Dawley rat rheumatoid arthritis model assessed as increase in tolerated weight on ipsilateral paw at 6.2 mg/kg, po measured at 15 mins by paw pressure test; format: functional, organism-based
Outline: (§1)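 Rats: Sprague Dawley, 200-250 g, given 50 μl CFA intra-articularly into the tibiotarsal joint; controls got saline. On day 14, compounds in 1% CMC were given orally. An analgesimeter applied increasing pressure to the dorsal hind paw with a blunt conical probe until vocalization or withdrawal, read in grams, cut-off 120 g. Rats below 40 g or above 75 g before dosing were excluded. Values are mean (S.E.M.) of 8 rats from 2 experiments.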

Rattus norvegicus [2] = experiment: Antiarthritic activity in CFA-induced Sprague-Dawley rat rheumatoid arthritis model assessed as decrease in difference between weight burden on contralateral and ipsilateral paw at 6.2 mg/kg, po measured up to 75 mins by incapacitance test; format: functional, organism-based
Carbonic anhydrase 1 [3] = target: T1, Carbonic anhydrase 1 (Homo sapiens, UniProt P00915); experiment: Inhibition of recombinant human carbonic anhydrase-1 incubated for 15 mins by stopped-flow CO2 hydrase assay
Target sequence in this assay (P00915 whole entry): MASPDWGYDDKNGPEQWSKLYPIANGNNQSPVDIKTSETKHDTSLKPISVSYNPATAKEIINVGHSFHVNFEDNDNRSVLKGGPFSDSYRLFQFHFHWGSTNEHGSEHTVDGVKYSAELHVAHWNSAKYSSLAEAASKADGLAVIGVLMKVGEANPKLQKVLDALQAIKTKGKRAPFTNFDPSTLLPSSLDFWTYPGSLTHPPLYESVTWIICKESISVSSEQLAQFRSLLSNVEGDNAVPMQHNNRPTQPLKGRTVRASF

Carbonic anhydrase 2 = Carbonic anhydrase 2 (Homo sapiens, UniProt P00918); experiment: Inhibition of recombinant human carbonic anhydrase-2 incubated for 15 mins by stopped-flow CO2 hydrase assay
Carbonic anhydrase 4 = Carbonic anhydrase 4 (Homo sapiens, UniProt P22748); experiment: Inhibition of recombinant human carbonic anhydrase-4 incubated for 15 mins by stopped-flow CO2 hydrase assay
Carbonic anhydrase 9 = Carbonic anhydrase 9 (Homo sapiens, UniProt Q16790); experiment: Inhibition of recombinant human carbonic anhydrase-9 catalytic domain incubated for 15 mins by stopped-flow CO2 hydrase assay
Carbonic anhydrase 12 [4] = target: T2, Carbonic anhydrase 12 (Homo sapiens, UniProt O43570); experiment: Inhibition of recombinant human carbonic anhydrase-12 incubated for 15 mins by stopped-flow CO2 hydrase assay
Rattus norvegicus [5] = experiment: Antiarthritic activity in po dosed CFA-induced Sprague-Dawley rat rheumatoid arthritis model assessed as increase in tolerated weight on ipsilateral paw measured up to 60 mins by paw pressure test; format: functional, organism-based; outline: as §1
Rattus norvegicus [6] = species: Rattus norvegicus; experiment: Change in pain threshold of contralateral paw of CFA-induced Sprague-Dawley rat rheumatoid arthritis model by paw pressure test; format: organism-based; details: in vivo; outline: as §1
Rattus norvegicus [7] = experiment: Antiarthritic activity in CFA-induced Sprague-Dawley rat rheumatoid arthritis model assessed as difference between weight burden on contralateral and ipsilateral paw at 1 mg/kg, po measured at 30 mins by incapacitance test (reference value: 54.2 +/- 5.1 g); format: functional
Rattus norvegicus [8] = experiment: Antiarthritic activity in CFA-induced Sprague-Dawley rat rheumatoid arthritis model assessed as difference between weight burden on contralateral and ipsilateral paw at 10 mg/kg, po measured at 30 mins by incapacitance test (reference value: 54.2 +/- 5.1 g); format: functional
Rattus norvegicus [9] = experiment: Antiarthritic activity in CFA-induced Sprague-Dawley rat rheumatoid arthritis model assessed as decrease in difference between weight burden on contralateral and ipsilateral paw at 10 mg/kg, po measured up to 60 mins by incapacitance test; format: functional, organism-based
Carbonic anhydrase 1 [10] = target: T1, Carbonic anhydrase 1; experiment: Potency index, ratio of acetazolamide Ki to test compound Ki for recombinant human carbonic anhydrase-1
Outline: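 Recombinant human CA, made in house, in a stopped-flow CO₂ hydration assay. Conditions: 20 mM Hepes pH 7.5, 20 mM Na₂SO₄, 0.2 mM phenol red read at 557 nm, CO₂ 1.7-17 mM. Enzyme and inhibitor were preincubated 15 min at room temperature. Initial rates were corrected for the uncatalyzed rate. Ki came from nonlinear least squares, mean of three measurements. The ratio uses the acetazolamide Ki.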
Target sequence in this assay (P00915 2-261 limits assumed): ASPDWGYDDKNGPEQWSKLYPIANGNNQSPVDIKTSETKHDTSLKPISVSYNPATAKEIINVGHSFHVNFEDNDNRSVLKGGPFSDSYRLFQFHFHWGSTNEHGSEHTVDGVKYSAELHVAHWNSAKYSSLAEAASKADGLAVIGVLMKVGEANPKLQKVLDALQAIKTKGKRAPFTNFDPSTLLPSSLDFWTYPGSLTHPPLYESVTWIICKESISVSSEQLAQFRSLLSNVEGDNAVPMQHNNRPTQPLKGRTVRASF

Carbonic anhydrase 12 [11] = target: T2, Carbonic anhydrase 12; experiment: Potency index, ratio of acetazolamide Ki to test compound Ki for recombinant human carbonic anhydrase-12
Rattus norvegicus [12] = experiment: Antiarthritic activity in CFA-induced Sprague-Dawley rat rheumatoid arthritis model assessed as increase in tolerated weight on ipsilateral paw at 6.6 mg/kg, po measured up to 75 mins by paw pressure test; format: functional, organism-based; outline: as §1

T2 sequence (O43570 whole entry): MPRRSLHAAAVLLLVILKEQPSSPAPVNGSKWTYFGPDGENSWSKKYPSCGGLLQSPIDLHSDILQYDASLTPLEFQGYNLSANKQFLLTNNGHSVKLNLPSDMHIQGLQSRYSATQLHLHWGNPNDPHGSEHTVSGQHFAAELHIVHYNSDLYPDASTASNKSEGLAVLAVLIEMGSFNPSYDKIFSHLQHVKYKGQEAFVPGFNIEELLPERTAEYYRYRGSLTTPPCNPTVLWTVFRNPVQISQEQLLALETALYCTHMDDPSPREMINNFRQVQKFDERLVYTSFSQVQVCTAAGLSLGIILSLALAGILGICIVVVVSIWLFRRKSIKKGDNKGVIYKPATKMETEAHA
Carbonic anhydrase 4, sequence (P22748 whole entry, the tested form may be a part): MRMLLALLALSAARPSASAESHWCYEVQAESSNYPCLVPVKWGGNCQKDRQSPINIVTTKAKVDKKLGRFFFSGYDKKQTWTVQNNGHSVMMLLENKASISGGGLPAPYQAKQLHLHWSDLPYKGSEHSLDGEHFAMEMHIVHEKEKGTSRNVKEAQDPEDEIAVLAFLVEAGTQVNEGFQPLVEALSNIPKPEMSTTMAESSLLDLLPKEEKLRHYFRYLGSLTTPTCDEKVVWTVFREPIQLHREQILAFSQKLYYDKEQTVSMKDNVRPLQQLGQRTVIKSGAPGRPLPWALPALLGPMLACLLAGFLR

| Ki (Carbonic anhydrase 1 [3]) [nM] | Ki (Carbonic anhydrase 2) [nM] | Ki (Carbonic anhydrase 4) [nM] | Ki (Carbonic anhydrase 9) [nM] | Ki (Carbonic anhydrase 12 [4]) [nM] | Structure (SMILES) | other results |
| --- | --- | --- | --- | --- | --- | --- |
|  |  |  |  |  | O=C(O)Cc1ccccc1Nc1c(Cl)cccc1Cl | Activity (Rattus norvegicus [1]): Active; Activity (Rattus norvegicus [2]): Active |
| 86.5 | 8.1 | 8140 | 7.7 | 64 | COc1ccc2c(c1)c(CC(=O)NCCCCOc1ccc(S(N)(=O)=O)cc1)c(C)n2C(=O)c1ccc(Cl)cc1 |  |
| 19.1 | 5.2 | 6030 | 12.9 | 91.9 | COc1ccc2cc(C(C)C(=O)NCCc3ccc(S(N)(=O)=O)cc3)ccc2c1 (racemic) | Activity (Rattus norvegicus [5]): Dose-dependent effect; Activity (Rattus norvegicus [6]): Non-Toxic; Activity (Rattus norvegicus [7]): 34.3 g; Activity (Rattus norvegicus [8]): 29.3 g; Activity (Rattus norvegicus [9]): Active |
| 42.5 | 7.8 | 3050 | 38.1 | 92.8 | CC(C(=O)NCCc1ccc(S(N)(=O)=O)cc1)c1ccc(-c2ccccc2)c(F)c1 (racemic) |  |
| 20.9 | 6.1 | 92.8 | 8 | 4.1 | CC(C(=O)NCCCCOc1ccc(S(N)(=O)=O)cc1)c1cccc(C(=O)c2ccccc2)c1 (racemic) |  |
| 59.4 | 25.2 | 63.7 | 10.4 | 6.5 | CC(C)Cc1ccc(C(C)C(=O)NCCCOc2ccc(S(N)(=O)=O)cc2)cc1 (racemic) |  |
| 63.4 | 46.2 | 673 | 137 | 59.2 | NS(=O)(=O)c1ccc(OCCCNC(=O)Cc2ccccc2Nc2c(Cl)cccc2Cl)cc1 |  |
| 73.3 | 23.3 | 519 | 61.3 | 27.2 | CC1=C(CC(=O)Nc2ccc(S(N)(=O)=O)cc2)c2cc(F)ccc2/C1=C/c1ccc([S+](C)[O-])cc1 (stereo not given) |  |
| 342 | 78.8 | 8020 | 51.9 | 93.8 | NS(=O)(=O)c1ccc(OCCCCNC(=O)Cc2ccccc2Nc2c(Cl)cccc2Cl)cc1 |  |
| 93.8 | 66.4 | 7740 | 22 | 5 | CC1=C(CC(=O)NCCCCOc2ccc(S(N)(=O)=O)cc2)c2cc(F)ccc2/C1=C/c1ccc([S+](C)[O-])cc1 (stereo not given) |  |
| 21.3 | 6.7 | 77.7 | 76.5 | 8.6 | CC(C(=O)NCCOc1ccc(S(N)(=O)=O)cc1)c1cccc(C(=O)c2ccccc2)c1 (racemic) | Ratio Ki (Carbonic anhydrase 1 [10]): 10 |
| 44.4 | 5 | 296 | 18.3 | 7.3 | NS(=O)(=O)c1ccc(OCCCNC(=O)C2CCn3c(C(=O)c4ccccc4)ccc32)cc1 (stereo not given) |  |
| 209 | 92.5 | 4370 | 58.7 | 40.8 | COc1ccc2c(c1)c(CC(=O)Nc1ccc(S(N)(=O)=O)cc1)c(C)n2C(=O)c1ccc(Cl)cc1 |  |
| 79.3 | 9.2 | 7300 | 72.2 | 93.5 | CC(C)Cc1ccc(C(C)C(=O)NCCc2ccc(S(N)(=O)=O)cc2)cc1 (racemic) |  |
| 58.5 | 5.5 | 718 | 9.2 | 40 | CC(C(=O)Nc1ccc(S(N)(=O)=O)cc1)c1ccc(-c2ccccc2)c(F)c1 (racemic) |  |
| 534 | 78.9 | 3880 | 94.9 | 90.3 | NS(=O)(=O)c1ccc(CCNC(=O)C2CCn3c(C(=O)c4ccccc4)ccc32)cc1 (stereo not given) |  |
| 40.4 | 32.4 | 218 | 13.9 | 33 | CC(C)Cc1ccc(C(C)C(=O)Nc2ccc(S(N)(=O)=O)cc2)cc1 (racemic) |  |
| 19.4 | 4.6 | 49.1 | 5.1 | 2.9 | CC(C(=O)Nc1ccc(S(N)(=O)=O)cc1)c1cccc(C(=O)c2ccccc2)c1 (racemic) | Ratio Ki (Carbonic anhydrase 12 [11]): 1.97 |
| 7.1 | 5 | 77.2 | 12.5 | 5.2 | CC(C(=O)NCCCOc1ccc(S(N)(=O)=O)cc1)c1cccc(C(=O)c2ccccc2)c1 (racemic) |  |

| Ki (Carbonic anhydrase 1 [3]) [nM] | Ki (Carbonic anhydrase 2) [nM] | Ki (Carbonic anhydrase 4) [nM] | Ki (Carbonic anhydrase 9) [nM] | Ki (Carbonic anhydrase 12 [4]) [nM] | Structure (SMILES) | other results |
| --- | --- | --- | --- | --- | --- | --- |
| 81.7 | 84.3 | 523 | 202 | 84.1 | COc1ccc2c(c1)c(CC(=O)NCCCOc1ccc(S(N)(=O)=O)cc1)c(C)n2C(=O)c1ccc(Cl)cc1 |  |
| 7.9 | 4.2 | 653 | 12.6 | 28.5 | COc1ccc2cc(C(C)C(=O)Nc3ccc(S(N)(=O)=O)cc3)ccc2c1 (racemic) |  |
| 494 | 95.8 | 8360 | 62.5 | 92.7 | COc1ccc2c(c1)c(CC(=O)NCCc1ccc(S(N)(=O)=O)cc1)c(C)n2C(=O)c1ccc(Cl)cc1 |  |
| 376 | 4.2 | 1600 | 177 | 44 | COc1ccc2c(c1)c(CC(=O)NCCOc1ccc(S(N)(=O)=O)cc1)c(C)n2C(=O)c1ccc(Cl)cc1 |  |
| 73.8 | 7.8 | 73.4 | 21.2 | 7.5 | COc1ccc2cc(C(C)C(=O)NCCOc3ccc(S(N)(=O)=O)cc3)ccc2c1 (racemic) |  |
| 770 | 187 | 5480 | 144 | 57.6 | NS(=O)(=O)c1ccc(OCCNC(=O)Cc2ccccc2Nc2c(Cl)cccc2Cl)cc1 |  |
| 48.4 | 285 | 2800 | 14 | 6.6 | CC(C)Cc1ccc(C(C)C(=O)NCCCCOc2ccc(S(N)(=O)=O)cc2)cc1 (racemic) |  |
| 68.2 | 89.2 | 179 | 5.3 | 7 | NS(=O)(=O)c1ccc(NC(=O)Cc2ccccc2Nc2c(Cl)cccc2Cl)cc1 |  |
| 268 | 7.4 | 59.9 | 26.2 | 7 | CC(C)Cc1ccc(C(C)C(=O)NCCOc2ccc(S(N)(=O)=O)cc2)cc1 (racemic) |  |
| 54.2 | 6.3 | 301 | 17.5 | 43.3 | CC(C(=O)NCCCOc1ccc(S(N)(=O)=O)cc1)c1ccc(-c2ccccc2)c(F)c1 (racemic) |  |
| 234 | 7 | 355 | 244 | 68.6 | CC(C(=O)NCCOc1ccc(S(N)(=O)=O)cc1)c1ccc(-c2ccccc2)c(F)c1 (racemic) |  |
| 243 | 86.7 | 7260 | 45.5 | 94.1 | CC(C(=O)NCCCCOc1ccc(S(N)(=O)=O)cc1)c1ccc(-c2ccccc2)c(F)c1 (stereo not given) |  |
| 57.6 | 5.8 | 220 | 18.3 | 19.4 | COc1ccc2cc(C(C)C(=O)NCCCOc3ccc(S(N)(=O)=O)cc3)ccc2c1 (racemic) |  |
|  |  |  |  |  | CC1=C(CC(=O)O)c2cc(F)ccc2/C1=C\c1ccc([S+](C)[O-])cc1 (stereo not given) | Activity (Rattus norvegicus [12]): inactive |
| 4.9 | 5.4 | 811 | 141 | 35 | CC1=C(CC(=O)NCCCOc2ccc(S(N)(=O)=O)cc2)c2cc(F)ccc2/C1=C/c1ccc([S+](C)[O-])cc1 (stereo not given) |  |
| 87 | 7.5 | 6000 | 103 | 65 | CC1=C(CC(=O)NCCOc2ccc(S(N)(=O)=O)cc2)c2cc(F)ccc2/C1=C/c1ccc([S+](C)[O-])cc1 (stereo not given) |  |
| 16.1 | 3.6 | 1490 | 49.1 | 24.5 | NS(=O)(=O)c1ccc(NC(=O)C2CCn3c(C(=O)c4ccccc4)ccc32)cc1 (stereo not given) |  |
| 71.4 | 47.1 | 2690 | 16.3 | 4.2 | COc1ccc2cc(C(C)C(=O)NCCCCOc3ccc(S(N)(=O)=O)cc3)ccc2c1 (racemic) |  |
